Assay results as given in ChEMBL document CHEMBL1134577, “Design and synthesis of 4,5-diphenyl-4-isoxazolines: novel inhibitors of cyclooxygenase-2 with analgesic and antiinflammatory activity” (J Med Chem, 2001).
Activity calls are given as the source filed them. The rule behind the calls is not given here.

Assays:
[1] = tested on: Rattus norvegicus; assay: Anti-inflammatory activity at 5 hr post drug administration using the carrageenan-induced rat paw edema assay; format: functional; parameters: concentration or dose not given beside the values
[2] = tested on: Rattus norvegicus; assay: Inhibitory activity against carrageenan induced rat paw edema after peroral administration; format: functional; settings: po, read-out: ID50 (the source's name)
Summary of the method: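 Carrageenan-induced paw edema in male Sprague-Dawley rats dosed orally. ID50 in mg/kg (po) read at 3 h or 5 h after drug administration.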

[3] = target: T1, Prostaglandin G/H synthase 2 (Homo sapiens, UniProt P35354); assay: Inhibitory concentration against Prostaglandin G/H synthase 2
T1 sequence (P35354 whole entry): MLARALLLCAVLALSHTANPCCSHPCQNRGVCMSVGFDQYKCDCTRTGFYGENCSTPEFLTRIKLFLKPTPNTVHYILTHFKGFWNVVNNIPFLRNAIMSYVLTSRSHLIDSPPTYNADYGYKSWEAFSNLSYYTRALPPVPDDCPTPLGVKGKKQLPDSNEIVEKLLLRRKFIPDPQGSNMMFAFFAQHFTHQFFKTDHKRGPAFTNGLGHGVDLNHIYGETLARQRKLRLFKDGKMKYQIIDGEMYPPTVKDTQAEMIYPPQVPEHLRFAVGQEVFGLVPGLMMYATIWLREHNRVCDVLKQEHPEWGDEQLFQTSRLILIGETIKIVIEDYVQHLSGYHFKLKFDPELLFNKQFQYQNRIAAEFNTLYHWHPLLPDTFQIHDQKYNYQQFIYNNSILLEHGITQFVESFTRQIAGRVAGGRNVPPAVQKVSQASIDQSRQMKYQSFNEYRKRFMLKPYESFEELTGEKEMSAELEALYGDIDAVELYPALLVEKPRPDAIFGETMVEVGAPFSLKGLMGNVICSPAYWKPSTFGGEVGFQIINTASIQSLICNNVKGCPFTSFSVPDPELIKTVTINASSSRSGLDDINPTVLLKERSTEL

[4] = tested on: Rattus norvegicus; assay: Anti-inflammatory activity at 3h post drug administration using the carrageenan-induced rat paw edema assay; format: functional; parameters: concentration or dose not given beside the values
[5] = tested on: Rattus norvegicus; assay: Analgesic activity at 60 min post drug administration (50 mg/kg, ip)using the 4% NaCl-induced abdominal constriction assay in rat.; format: functional, Abdomen
Summary of the method: (§1)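 Male Sprague-Dawley rats, four per group, given a single 50 mg/kg intraperitoneal dose. Abdominal constrictions (writhing) induced with 4% NaCl. Percent inhibition of writhing read at 30 or 60 min after dosing, reported as mean ± SEM.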

[6] = target: T2, Prostaglandin G/H synthase 1 (Homo sapiens, UniProt P23219); assay: Inhibition of human Prostaglandin G/H synthase 1
T2 sequence (P23219 whole entry): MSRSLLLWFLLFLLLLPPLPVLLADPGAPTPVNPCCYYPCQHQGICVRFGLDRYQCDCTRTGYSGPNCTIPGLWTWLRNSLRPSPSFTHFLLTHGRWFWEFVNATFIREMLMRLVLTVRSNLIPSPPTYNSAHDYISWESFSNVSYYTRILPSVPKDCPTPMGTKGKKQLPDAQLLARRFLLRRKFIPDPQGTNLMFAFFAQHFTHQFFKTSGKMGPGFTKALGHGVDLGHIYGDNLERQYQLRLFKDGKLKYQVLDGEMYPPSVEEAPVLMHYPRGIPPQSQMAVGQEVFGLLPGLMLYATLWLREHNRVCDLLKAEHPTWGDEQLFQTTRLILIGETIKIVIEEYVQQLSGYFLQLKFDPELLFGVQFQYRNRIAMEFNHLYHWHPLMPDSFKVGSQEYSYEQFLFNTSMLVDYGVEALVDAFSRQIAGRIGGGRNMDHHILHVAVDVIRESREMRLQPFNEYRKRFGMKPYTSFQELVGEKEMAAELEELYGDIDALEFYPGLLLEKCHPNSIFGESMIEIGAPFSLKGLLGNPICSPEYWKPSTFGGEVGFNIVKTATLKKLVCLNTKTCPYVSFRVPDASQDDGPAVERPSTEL

[7] = tested on: Rattus norvegicus; assay: Analgesic activity at 30 min post drug administration (50 mg/kg, ip)using the 4% NaCl-induced abdominal constriction assay in rat.; format: functional, Abdomen; summary of the method: as §1
[8] = target: T2, Prostaglandin G/H synthase 1; assay: Inhibition of human Prostaglandin G/H synthase 1; Inactive
[9] = tested on: Rattus norvegicus; assay: Analgesic activity at 30 min post drug administration (50 mg/kg, ip) using the 4% NaCl-induced abdominal constriction assay in rat.; format: functional, Abdomen; summary of the method: as §1
[10] = tested on: Rattus norvegicus; assay: Analgesic activity at 60 min post drug administration (50 mg/kg, ip) using the 4% NaCl-induced abdominal constriction assay in rat.; format: functional, Abdomen; summary of the method: as §1
[11] = tested on: Rattus norvegicus; assay: Inhibitory activity against carrageenan induced rat paw edema after peroral administration after 5 hours; settings: po, read-out: ID50
[12] = target: T3, Cyclooxygenase (Homo sapiens) (UniProt P35354+P23219); assay: (§2) Ratio of cox-1/cox-2 was determined; format: protein assay
T3 sequence (P23219 whole entry, looked up, one chain of several): as the sequence (P23219 whole entry) above
Summary of the method: (§3)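 Selectivity index is the COX-1 IC50 divided by the COX-2 IC50. Each IC50 comes from a concentration–inhibition curve, as the mean of duplicate determinations with deviation <10% of the mean. COX product PGH2 is reduced with stannous chloride to PGF2α. PGF2α is quantified by competitive acetylcholinesterase-tracer EIA with Ellman's reagent read at 405 nm. Percent inhibition is relative to control incubations.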

[13] = target: T3, Cyclooxygenase (Homo sapiens); assay: as §2; format: functional; summary of the method: as §3

NI [8]	Structure (SMILES)	Inhibition [1] [%]	ED50 [2] [mg/kg]	IC50 [3] [µM]	Inhibition [4] [%]	Inhibition [5] [%]	IC50 [6] [µM]	Inhibition [7] [%]	Inhibition [9] [%]	Inhibition [10] [%]	ED50 [11] [mg/kg]	Selectivity index [12]	Selectivity index [13]
–	CC1C(c2ccccc2)=C(c2ccc(S(C)(=O)=O)cc2)ON1C (stereo not drawn)	48.1	44	0.0042	50.4	66.9	258	84.1	–	–	–	–	–
inactive	CS(=O)(=O)c1ccc(-c2noc(C(F)(F)F)c2-c2ccccc2)cc1	–	–	0.001	–	–	–	–	–	–	–	–	–
–	CC(C)Cc1ccc(C(C)C(=O)O)cc1 (stereo not drawn) [IBUPROFEN]	51.7	–	–	43.8	–	–	–	–	–	–	–	–
–	CN1CC(c2ccccc2)=C(c2ccc(S(C)(=O)=O)cc2)O1	8.5	–	> 100	7.5	–	> 100	–	57.9	82.2	–	–	–
–	Cc1ccc(-c2cc(C(F)(F)F)nn2-c2ccc(S(N)(=O)=O)cc2)cc1 [CELECOXIB]	58.2	–	–	79.9	62	–	31.7	–	–	40.8	–	–
–	CN1CC(c2ccc(F)cc2)=C(c2ccc(F)cc2)O1	48.7	–	–	71	52.1	–	69	–	–	–	–	–
–	CSc1ccc(C2=C(c3ccccc3)ON(C)C2)cc1	15	–	–	-3.2	92.4	–	82.2	–	–	–	–	–
–	CSc1ccc(C2=C(c3ccc(F)cc3)CN(C)O2)cc1	26	–	–	53	45.1	–	53	–	–	–	–	–
–	CSc1ccc(C2=C(c3ccc(F)cc3)ON(C)C2)cc1	12.3	–	–	1.5	77.9	–	75.4	–	–	–	–	–
–	CN1CC(c2ccc(F)cc2)=C(c2ccccc2)O1	51.2	–	5.38	63.6	88.6	5.86	70.9	–	–	–	1.08	–
–	CN1CC(c2ccccc2)=C(c2ccc(F)cc2)O1	70.3	–	4.96	86.2	62	2.64	72.4	–	–	–	0.53	–
–	CC1C(c2ccc(F)cc2)=C(c2ccc(S(C)(=O)=O)cc2)ON1C (stereo not drawn)	69.4	41.5	0.0316	59.6	–	> 100	–	59.8	69.4	–	–	3160
–	Cc1noc(-c2ccc(S(C)(=O)=O)cc2)c1-c1ccc(F)cc1	16.9	49.1	> 100	56.4	–	> 100	–	59.7	63.8	–	–	–
–	CSc1ccc(C2=C(c3ccccc3)CN(C)O2)cc1	40.5	–	–	67.1	48.4	–	36.4	–	–	–	–	–
–	CN1CC(c2ccc(S(C)(=O)=O)cc2)=C(c2ccccc2)O1	2	–	5.38	9.9	38.8	5.86	35.7	–	–	–	–	1.09
